How the values were obtained:
Details in all cases: in vivo; call rule not given here
[1] = tested on: Rattus norvegicus; test: Drug recovery in male Sprague-Dawley rat at 10 mg/kg, po administered as single dose measured after 24 hrs by liquid scintillation counting analysis; assay type: ADME, organism-based; design: dose 10 mg/kg, route oral
Summary of the method: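 Rats got a single i.v. bolus or oral gavage dose of [³⁵S]-prodrug at 5 ml/kg over a 24 h study. Radioactivity in blood, tissues, carcass, urine and feces measured by liquid scintillation counting. Total recovery given as % of administered dose at 24 h.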

[2] = Drug excretion in male Sprague-Dawley rat urine at 10 mg/kg, iv administered as bolus dose measured at 0 to 1 hr post-dose by liquid scintillation counting analysis; assay type: ADME, organism-based; design: dose 10 mg/kg, route intravenous
Summary of the method: (§1)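 Single [³⁵S]-prodrug dose to rats, i.v. tail-vein bolus (PEG 400/saline vehicle) or oral gavage (citric acid buffer pH 2.5), 5 ml/kg. Urine and feces collected ~1, 4 and 24 h postdose. Radioactivity counted by liquid scintillation and expressed as % of administered dose. Mean and S.D. from nine rats per sex.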

[3] = Drug excretion in male Sprague-Dawley rat urine at 10 mg/kg, iv administered as bolus dose measured at 1 to 4 hrs post-dose by liquid scintillation counting analysis; assay type: ADME, organism-based; design: dose 10 mg/kg, route intravenous; summary of the method: as §1
[4] = Drug excretion in male Sprague-Dawley rat urine at 10 mg/kg, iv administered as bolus dose measured at 4 to 24 hrs post-dose by liquid scintillation counting analysis; assay type: ADME, organism-based; design: dose 10 mg/kg, route intravenous; summary of the method: as §1
[5] = Drug excretion in female Sprague-Dawley rat urine at 10 mg/kg, iv administered as bolus dose measured at 1 to 4 hrs post-dose by liquid scintillation counting analysis; assay type: ADME, organism-based; design: dose 10 mg/kg, route intravenous; summary of the method: as §1
[6] = Drug excretion in female Sprague-Dawley rat urine at 10 mg/kg, iv administered as bolus dose measured at 4 to 24 hrs post-dose by liquid scintillation counting analysis; assay type: ADME, organism-based; design: dose 10 mg/kg, route intravenous; summary of the method: as §1
[7] = Drug excretion in female Sprague-Dawley rat urine at 10 mg/kg, iv administered as bolus dose measured at 0 to 24 hrs post-dose by liquid scintillation counting analysis; assay type: ADME, organism-based; design: dose 10 mg/kg, route intravenous; summary of the method: as §1
[8] = Drug excretion in female Sprague-Dawley rat urine at 10 mg/kg, po administered as single dose measured at 0 to 1 hr post-dose by liquid scintillation counting analysis; assay type: ADME, organism-based; design: dose 10 mg/kg, route oral; summary of the method: as §1
[9] = Drug excretion in female Sprague-Dawley rat urine at 10 mg/kg, po administered as single dose measured at 0 to 24 hrs post-dose by liquid scintillation counting analysis; assay type: ADME, organism-based; design: dose 10 mg/kg, route oral; summary of the method: as §1
[10] = Drug excretion in male Sprague-Dawley rat feces at 10 mg/kg, iv administered as bolus dose measured at 4 to 24 hrs post-dose by liquid scintillation counting analysis; assay type: ADME, organism-based; design: dose 10 mg/kg, route intravenous; summary of the method: as §1
[11] = Drug excretion in male Sprague-Dawley rat feces at 10 mg/kg, iv administered as bolus dose measured at 0 to 24 hrs post-dose by liquid scintillation counting analysis; assay type: ADME, organism-based; design: dose 10 mg/kg, route intravenous; summary of the method: as §1
[12] = tested on: Rattus norvegicus; test: AUC in male Sprague-Dawley rat at 10 mg/kg, iv administered as bolus dose by liquid scintillation counting analysis; assay type: ADME, organism-based, Plasma; design: dose 10 mg/kg, route intravenous
Summary of the method: (§2)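 Single dose of [³⁵S]-labelled prodrug to rats, i.v. tail-vein bolus in 25% PEG 400/75% saline or oral gavage in 0.05 M citric acid buffer pH 2.5, 5 ml/kg. Retro-orbital blood into EDTA at 1, 4 or 24 h; plasma by centrifugation. Radioactivity by liquid scintillation counting as µg-Eq/ml. Noncompartmental sparse-sampling analysis gives Cmax and AUC; nine rats per sex.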

[13] = tested on: Rattus norvegicus; test: AUC in female Sprague-Dawley rat at 10 mg/kg, iv administered as bolus dose by liquid scintillation counting analysis; assay type: ADME, organism-based, Plasma; design: dose 10 mg/kg, route intravenous; summary of the method: as §2
[14] = Drug excretion in female Sprague-Dawley rat feces at 10 mg/kg, iv administered as bolus dose measured at 4 to 24 hrs post-dose by liquid scintillation counting analysis; assay type: ADME, organism-based; design: dose 10 mg/kg, route intravenous; summary of the method: as §1
[15] = Drug excretion in male Sprague-Dawley rat feces at 10 mg/kg, po administered as single dose measured at 0 to 24 hrs post-dose by liquid scintillation counting analysis; assay type: ADME, organism-based; design: dose 10 mg/kg, route oral; summary of the method: as §1
[16] = Drug excretion in female Sprague-Dawley rat feces at 10 mg/kg, po administered as single dose measured at 0 to 1 hr post-dose by liquid scintillation counting analysis; assay type: ADME, organism-based; design: dose 10 mg/kg, route oral; summary of the method: as §1
[17] = Drug excretion in female Sprague-Dawley rat feces at 10 mg/kg, po administered as single dose measured at 1 to 4 hrs post-dose by liquid scintillation counting analysis; assay type: ADME, organism-based; design: dose 10 mg/kg, route oral; summary of the method: as §1
[18] = Drug excretion in female Sprague-Dawley rat feces at 10 mg/kg, po administered as single dose measured at 4 to 24 hrs post-dose by liquid scintillation counting analysis; assay type: ADME, organism-based; design: dose 10 mg/kg, route oral; summary of the method: as §1
[19] = Drug excretion in female Sprague-Dawley rat feces at 10 mg/kg, po administered as single dose measured at 0 to 24 hrs post-dose by liquid scintillation counting analysis; assay type: ADME, organism-based; design: dose 10 mg/kg, route oral; summary of the method: as §1
[20] = tested on: Liver; test: Drug uptake in Sprague-Dawley rat liver at 10 mg/kg, iv administered as bolus dose measured at 1 to 24 hrs post-dose by liquid scintillation counting analysis; assay type: ADME, organism-based; design: dose 10 mg/kg, route intravenous
Summary of the method: (§3)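 [35S]-labelled prodrug given once to rats, iv bolus via tail vein (25% PEG 400/75% saline) or oral gavage (0.05 M citric acid buffer, pH 2.5), 5 ml/kg. Rats euthanised at 1, 4 or 24 h. Liver, lung, kidney, heart, brain, spleen, tail and retro-orbital plasma were collected. Samples were homogenised and solubilised, and radioactivity was counted by liquid scintillation. Values are µg-equivalent/ml or g and % of dose.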

[21] = tested on: Kidney; test: Drug uptake in Sprague-Dawley rat kidney at 10 mg/kg, iv administered as bolus dose measured at 1 to 24 hrs post-dose by liquid scintillation counting analysis; assay type: ADME, organism-based; design: dose 10 mg/kg, route intravenous
Summary of the method: (§4)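 Single i.v. tail-vein bolus or oral gavage of [³⁵S]-prodrug to rats, 5 ml/kg. Euthanised by i.p. pentobarbital overdose at 1, 4 or 24 h. Retro-orbital blood collected; liver, lung, kidney, heart, brain and spleen frozen. Tissues homogenised, solubilised and counted by liquid scintillation. Radioactivity given as µg-Eq/g and % of dose.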

[22] = tested on: Lung; test: Drug uptake in Sprague-Dawley rat lung at 10 mg/kg, iv administered as bolus dose measured at 1 to 24 hrs post-dose by liquid scintillation counting analysis; assay type: ADME, organism-based; design: dose 10 mg/kg, route intravenous; summary of the method: as §3
[23] = tested on: Blood; test: Drug uptake in Sprague-Dawley rat blood at 10 mg/kg, po administered as single dose measured at 4 hrs post-dose by liquid scintillation counting analysis; assay type: ADME, organism-based; design: dose 10 mg/kg, route oral; summary of the method: as §4
[24] = tested on: Plasma; test: Drug uptake in Sprague-Dawley rat plasma at 10 mg/kg, po administered as single dose measured at 4 hrs post-dose by liquid scintillation counting analysis; assay type: ADME, organism-based; design: dose 10 mg/kg, route oral; summary of the method: as §3
[25] = tested on: Rattus norvegicus; test: Terminal half life in male Sprague-Dawley rat at 10 mg/kg, iv administered as bolus dose by liquid scintillation counting analysis; assay type: ADME, organism-based; design: dose 10 mg/kg, route intravenous
Summary of the method: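 Radioactivity in plasma from rats given a single [35S]-labelled dose, iv (tail vein, 25% PEG 400/75% saline) or oral gavage (0.05 M citric acid, pH 2.5), sampled at 1, 4 and 24 h, measured by liquid scintillation as µg-Eq/ml. Elimination t1/2 and Tmax were derived by noncompartmental analysis with sparse sampling, from nine male and nine female rats.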

[26] = tested on: Rattus norvegicus; test: AUC in female Sprague-Dawley rat at 10 mg/kg, po administered as single dose by liquid scintillation counting analysis; assay type: ADME, organism-based, Plasma; design: dose 10 mg/kg, route oral; summary of the method: as §2
[27] = tested on: Rattus norvegicus; test: Cmax in male Sprague-Dawley rat at 10 mg/kg, po administered as single dose by liquid scintillation counting analysis; assay type: ADME, organism-based; design: dose 10 mg/kg, route oral; summary of the method: as §2

CO[C@@H]1[C@H](OP(=O)(OC[C@H]2O[C@@H](n3cnc4c(N)ncnc43)C[C@@H]2O)[35S]COC(=O)OC(C)C)[C@@H](CO)O[C@H]1n1ccc(=O)[nH]c1=O (some centres not stated)
Drug recovery [1]: 83% | Drug excretion [2]: 22.83% | Drug excretion [3]: 11.33% | Drug excretion [4]: 29.6% | Drug excretion [5]: 6.34% | Drug excretion [6]: 36.79% | Drug excretion [7]: 58.94% | Drug excretion [8]: 0.16% | Drug excretion [9]: 36.88% | Drug excretion [10]: 16.9% | Drug excretion [11]: 16.9% | AUC [12]: 53.58 ugequiv.h/ml | AUC [13]: 35.21 ugequiv.h/ml | Drug excretion [14]: 9.44% | Drug excretion [15]: 35.71% | Drug excretion [16]: 0.02% | Drug excretion [17]: 0.08% | Drug excretion [18]: 2.68% | Drug excretion [19]: 2.72% | Drug uptake [20]: Active | Drug uptake [21]: Active | Drug uptake [22]: Active | Drug uptake [23]: Active | Drug uptake [24]: Active | beta t1/2 [25]: 7.8 h | AUC [26]: 27.37 ugequiv.h/ml | Cmax [27]: 2.53 ugequiv/ml

From ChEMBL document CHEMBL3526154, “Metabolism, pharmacokinetics, tissue distribution, and stability studies of the prodrug analog of an anti-hepatitis B virus dinucleoside phosphorothioate” (Drug Metab Dispos, 2012)
